Screening data deposited in PubChem BioAssay by The Scripps Research Institute Molecular Screening Center.
Shown are actives, neighbours in structure and some others; about 1.9% of the full set was active somewhere.
CHRM5 agonist = human M5 muscarinic receptor agonists, primary screen, CHO-K1 cells, Fluo-8 calcium fluorescence. Muscarinic acetylcholine receptor M5 (Homo sapiens), P08912. CHO-K1 hM5 cells; 0% DMSO wells, 100% maximal acetylcholine response. activation, % at 3 µM. actives 0.19% (n = 360,000);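 active = activation above the run's mean over test compounds plus 3 SD, cut at about 23% in these data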;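 also: signal is peak over basal fluorescence ratio across the kinetic read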
CHRM4 agonist = human M4 muscarinic receptor agonists, primary screen, CHO-K1 cells, Fluo-8 calcium fluorescence. Muscarinic acetylcholine receptor M4 (Homo sapiens), P08173. CHO-K1 hM4/Gqi5; vehicle 0%, full acetylcholine response 100%. activation, % at 3 µM. actives 0.14% (n = 360,000);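 active = activation above the run mean over all test wells plus 3 SD, cut at about 32% in these data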;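 also: peak over basal fluorescence ratio per well then scaled between controls; 0% = DMSO wells and 100% = acetylcholine at EC100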
Target sequence (P08173 whole entry, looked up): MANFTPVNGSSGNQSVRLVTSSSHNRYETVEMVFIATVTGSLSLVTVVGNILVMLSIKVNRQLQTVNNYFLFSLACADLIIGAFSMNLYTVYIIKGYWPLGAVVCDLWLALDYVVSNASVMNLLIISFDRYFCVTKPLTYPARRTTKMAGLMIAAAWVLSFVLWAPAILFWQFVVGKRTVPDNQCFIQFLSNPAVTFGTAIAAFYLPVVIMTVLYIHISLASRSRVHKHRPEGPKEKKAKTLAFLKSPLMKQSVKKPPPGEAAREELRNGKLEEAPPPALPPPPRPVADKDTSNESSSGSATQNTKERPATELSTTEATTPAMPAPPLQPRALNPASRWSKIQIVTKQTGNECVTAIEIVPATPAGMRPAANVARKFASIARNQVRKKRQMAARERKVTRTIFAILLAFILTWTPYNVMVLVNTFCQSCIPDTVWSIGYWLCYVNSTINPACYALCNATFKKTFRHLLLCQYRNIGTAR
CHRM4 PAM = human M4 muscarinic receptor positive allosteric modulators, primary screen, CHO-K1 cells, Fluo-8 calcium fluorescence; Muscarinic acetylcholine receptor M4 (Homo sapiens), P08173; CHO-K1 hM4/Gqi5, ACh EC20; 0% = ACh EC20, 100% = maximal ACh; activation, % at 3 µM; actives 0.4% (n = 360,000); AID 624126, 2012;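 active = activation above its plate's cutoff, the mean activation of sample wells plus 3 SD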
CHRM5 PAM = human M5 muscarinic receptor positive allosteric modulators, primary screen, CHO-K1 cells, Fluo-8 calcium fluorescence; CHO-K1 hM5, ACh EC20 PAM; 0% = ACh EC20, 100% = ACh EC100; activation, % at 3 µM; actives 0.3% (n = 360,000); AID 624038, 2012;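 active = activation above the run cutoff, the mean activation of all test compounds plus 3 SD, cut at about 18% in these data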
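system = human M5 receptor in CHO-K1 cells | reagent = EC20 acetylcholine as agonist stimulus | compound dosing = single-point, 3 µM nominal | incubation = Fluo-8 loading 80 min at 37 °C plus 30 min room temperature | detection = Fluo-8 calcium dye fluorescence, kinetic read | benchmarks = low control EC20 acetylcholine (0%), high control EC100 acetylcholine (100%)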
CHRM4 antagonist = human M4 muscarinic receptor antagonists, primary screen, CHO cells, Fluo-8 calcium fluorescence; CHO-hM4 cells, ACh EC80; Muscarinic acetylcholine receptor M4 (Homo sapiens), P08173; inhibition, % at 3 µM; actives 0.73% (n = 360,000);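 active = inhibition above its plate's cutoff, the mean inhibition of sample wells plus 3 SD, cut at about 27% in these data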;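 also: 0% = acetylcholine EC80 with DMSO and 100% = DMSO without agonist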
M5 antag = human M5 muscarinic receptor antagonists, primary screen, CHO cells, Fluo-8 calcium fluorescence; inhibition, % at 3 µM; CHO-hM5 cells, ACh EC80; actives 0.59% (n = 360,000); Muscarinic acetylcholine receptor M5 (Homo sapiens), P08912;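 active = inhibition above a per-plate cutoff, the mean of that plate's test compounds plus 3 SD, cut at about 27% in these data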;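 also: 0% = acetylcholine EC80 with DMSO and 100% = DMSO without agonist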
* marks the source's active call; other numbers are inactive results.

Screening CCCCCc1ccc(OCCC[n+]2ccccc2)c(CCCCC)c1 returned CHRM5 agonist -21, CHRM4 agonist 0, CHRM4 PAM -48, CHRM5 PAM -30, CHRM4 antagonist 32* and M5 antag 32*.
Screening CCOC(=O)N1CCN(CC(=O)N2c3ccccc3CC2C)CC1 (stereo not given) returned CHRM5 agonist 1, CHRM4 agonist 1, CHRM4 PAM -1, CHRM5 PAM 1, CHRM4 antagonist 31* and M5 antag 1.
`O=C(Nc1ccc2ccccc2c1)C(c1ccc(C(F)(F)F)cc1)n1c(=O)c(-c2cc3ccccc3[nH]2)nc2ccccc21` (stereo not given) gave CHRM5 agonist 2, CHRM4 agonist 2, CHRM4 PAM 2, CHRM5 PAM 1, CHRM4 antagonist 3 and M5 antag -1.
For O=C(Nc1ccccc1)Nc1ccc(Cl)c([N+](=O)[O-])c1 the results were CHRM5 agonist 11, CHRM4 agonist 12, CHRM4 PAM -10, CHRM5 PAM -15, CHRM4 antagonist 14 and M5 antag 28*.
Screening CCCCN(C)C(=O)c1ccc(Nc2nc(C(N)Cc3ccc(C(F)(F)F)cc3)cs2)nc1 (stereo not given) returned CHRM5 agonist 5, CHRM4 agonist 28, CHRM4 PAM 11, CHRM5 PAM 9, CHRM4 antagonist 23 and M5 antag -5.
Screening CCN(CC)CCNC(=O)c1ccc(NC(=O)c2ccccc2-c2ccc(C(F)(F)F)cc2)cc1 returned CHRM5 agonist -7, CHRM4 agonist 3, CHRM4 PAM -17, CHRM5 PAM -18, CHRM4 antagonist 71* and M5 antag 81*.
For OC[C@@H]1CN(Cc2ccco2)C[C@H](n2cnc3c(Nc4ccccc4)ncnc32)O1 the results were CHRM5 agonist -1, CHRM4 agonist 3, CHRM4 PAM 1, CHRM5 PAM -4, CHRM4 antagonist 1 and M5 antag 10.
CC(C)n1cc(/C(N)=N/O)c(=O)n(Cc2ccccc2)c1=O was read as CHRM5 agonist 4, CHRM4 agonist 6, CHRM4 PAM 13*, CHRM5 PAM 39*, CHRM4 antagonist 22 and M5 antag 16.
O=C(CN1C(=O)NC2(CCc3ccccc32)C1=O)NCc1ccc(Cl)cc1 (stereo not given) was read as CHRM5 agonist 2, CHRM4 agonist 2, CHRM4 PAM 24*, CHRM5 PAM 0, CHRM4 antagonist -9 and M5 antag 8.
`COc1ccc(C2CC=C(C(C)=O)CN2S(=O)(=O)c2ccc(Cl)cc2)cc1` (stereo not given) gave CHRM5 agonist -2, CHRM4 agonist 9, CHRM4 PAM -7, CHRM5 PAM -14, CHRM4 antagonist -8 and M5 antag 10.
Screening CC(=O)Nc1scc(C)c1-c1nc2ccccc2s1 returned CHRM5 agonist -4, CHRM4 agonist 0, CHRM4 PAM -6, CHRM5 PAM -3, CHRM4 antagonist -5 and M5 antag 10.
For O=C(CCn1ccc2cc(S(=O)(=O)N3CCCC3)ccc21)NCCc1ccccc1 the results were CHRM5 agonist 1, CHRM4 agonist 5, CHRM4 PAM -2, CHRM5 PAM 26*, CHRM4 antagonist 6 and M5 antag 29*.
Cn1c(=O)cc(SCC(=O)NCCC2=CCCCC2)c2ccc(Cl)cc21 was read as CHRM5 agonist -3, CHRM4 agonist 0, CHRM4 PAM 1, CHRM5 PAM 1, CHRM4 antagonist 1 and M5 antag 3.
Cc1ccsc1C(=O)N1CCC1(C)C(=O)Nc1ccc2c(c1)OCCO2 (stereo not given) was read as CHRM5 agonist 1, CHRM4 agonist 1, CHRM4 PAM -1, CHRM5 PAM -1, CHRM4 antagonist -6 and M5 antag -2.
COc1ccc(S(=O)(=O)N2CCC(N3CCN(Cc4ccccc4)CC3)CC2)cc1 was read as CHRM5 agonist -11, CHRM4 agonist 1, CHRM4 PAM -19, CHRM5 PAM -15, CHRM4 antagonist 46* and M5 antag 45*.
Screening Cc1ccccc1CN1CCN(C(=O)[C@H]2O[C@@H](n3cnc4c(N)ncnc43)[C@H](O)[C@@H]2O)CC1 returned CHRM5 agonist -1, CHRM4 agonist 1, CHRM4 PAM 7, CHRM5 PAM 8, CHRM4 antagonist 1 and M5 antag -1.
C/C(=N\Nc1nc2ccccc2s1)c1cccs1 was read as CHRM5 agonist -1, CHRM4 agonist -1, CHRM4 PAM 0, CHRM5 PAM 3, CHRM4 antagonist -6 and M5 antag -4.
CCN1CCN(CC(=O)N2c3ccccc3CC2C)CC1 (stereo not given) was read as CHRM5 agonist -2, CHRM4 agonist 0, CHRM4 PAM 2, CHRM5 PAM 6, CHRM4 antagonist 3 and M5 antag -9.
Screening C[C@@H]1CN([C@H](C)CO)C(=O)CCCn2nncc2CO[C@H]1CN(C)S(C)(=O)=O returned CHRM5 agonist 0, CHRM4 agonist -3, CHRM4 PAM -16, CHRM5 PAM 8, CHRM4 antagonist 101* and M5 antag -9.
Screening CCN(CC)S(=O)(=O)c1ccc(C(=O)NCC(c2cccs2)N2CCOCC2)cc1 (stereo not given) returned CHRM5 agonist 1, CHRM4 agonist -1, CHRM4 PAM -16, CHRM5 PAM 4, CHRM4 antagonist 39* and M5 antag -4.
Screening Cc1ccc(S(=O)(=O)N2C[C@H]3C(=O)C[C@@H](c4ccccc4)N(S(=O)(=O)c4cccc(C)c4)[C@H]3C[C@H]2c2ccccc2)cc1 returned CHRM5 agonist 1, CHRM4 agonist 1, CHRM4 PAM 3, CHRM5 PAM -1, CHRM4 antagonist -3 and M5 antag 5.
`O=C1CC(=C(c2ccccc2)c2ccccc2)C(=O)N1CCCCN1CCN(c2ccccc2)CC1` gave CHRM5 agonist -8, CHRM4 agonist 0, CHRM4 PAM -25, CHRM5 PAM -20, CHRM4 antagonist 34* and M5 antag 9.
For Cc1cccc(C)c1NC(=O)C1(C)CSCC(=O)N1CCc1c[nH]c2ccccc12 (stereo not given) the results were CHRM5 agonist 0, CHRM4 agonist 6, CHRM4 PAM 0, CHRM5 PAM 7, CHRM4 antagonist -13 and M5 antag -12.
Screening COc1ccc(-n2nc3c(N4CCC(C(=O)N5CCC(C)CC5)CC4)nnc(C)c3c2C)cc1 returned CHRM5 agonist -5, CHRM4 agonist 1, CHRM4 PAM -12, CHRM5 PAM -15, CHRM4 antagonist 20 and M5 antag 43*.
